ATG4B inh = ATG4B protease inhibitors, primary screen, biochemical, fluorescence, uHTS; ATG4B cleavage of LC3-PLA2, NBD-HPC fluorescence, 1 h; inhibition, % at 8.33 µM; 0.51% of 340,000 active; AID 504462, 2011; in the data active = inhibition above about 40%
Target sequence (Q9Y4P1 whole entry, looked up): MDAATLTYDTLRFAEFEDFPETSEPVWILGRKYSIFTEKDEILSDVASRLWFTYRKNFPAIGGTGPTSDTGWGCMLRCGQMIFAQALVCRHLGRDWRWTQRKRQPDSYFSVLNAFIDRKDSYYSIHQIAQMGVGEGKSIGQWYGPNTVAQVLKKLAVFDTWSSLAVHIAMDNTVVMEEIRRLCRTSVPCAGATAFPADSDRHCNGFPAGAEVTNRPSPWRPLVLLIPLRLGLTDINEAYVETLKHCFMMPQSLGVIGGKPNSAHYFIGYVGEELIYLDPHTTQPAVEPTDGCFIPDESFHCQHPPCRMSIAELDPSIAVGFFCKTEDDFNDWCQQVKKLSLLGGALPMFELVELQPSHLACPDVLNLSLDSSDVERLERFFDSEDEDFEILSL
MC4R barr agon = MC4R agonists recruiting beta-arrestin, primary screen, cell-based, luminescence, agonist arm of biased-ligand search. Melanocortin receptor 4 (Homo sapiens), P32245. AID 540308, 2011. activation, % at 8.9 µM. U2OS MC4R beta-arrestin complementation; percent of melanotan II response, DMSO zero. 0.98% of 360,000 active;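 active = activation above a per-plate cutoff, the mean activation of sample wells on that plate plus 3 SD, cut at about 8% in these data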
MC4R antag cAMP = MC4R antagonists of cAMP signaling, primary screen, cell-based, TR-FRET, antagonist arm of biased-ligand search; MC4R-expressing cells, MTII-stimulated cAMP, LANCE TR-FRET; Melanocortin receptor 4 (Homo sapiens), P32245; 0.48% of 360,000 active; inhibition, % at 6.5 µM;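 active = inhibition above its plate's cutoff, the mean of tested wells on that plate plus 3 SD, cut at about 29% in these data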;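 also: 0% = Melanotan II alone and 100% = Melanotan II plus saturating MCL0020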
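Assay system: U2OS cells stably expressing human melanocortin 4 receptor (MC4R) / Dosing: 6.5 µM / Timing: compound 30 min, challenge 1 h, detection 1 h / Measured by: Eu-cAMP/anti-cAMP TR-FRET, emission 671 nm / Replicates: singlicate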
MPTP block = mitochondrial permeability transition pore inhibitors, primary screen, biochemical, isolated mouse mitochondria, absorbance | Ca2+ swelling absorbance, 30 min | inhibition, % at 10 µM | 1.4% of 360,000 active | AID 602449, 2012;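 active = inhibition of 50% or more, scaled per plate between neutral and stimulator controls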;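 also: 0% = DMSO wells given calcium and 100% = 1 mM EGTA wells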
SMARCA2 activ = SMARCA2 (BRM) function activators, primary screen, cell-based, luminescence, high throughput | 1% of 370,000 active | AID 652017, 2013 | activation, % at 9.1 µM | MG213 cells, MMTV-luciferase reporter, dexamethasone, overnight; in the data active = activation above about 7.8%;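 also: 0% = vehicle wells and 100% = reference activator wells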
Rh123 counter = fluorescence retest of MPTP screen hits in isolated mitochondria, single concentration; inhibition, % at 10 µM; 78% of 5,000 active; membrane potential, Rhodamine 123 fluorescence; shares compounds with MPTP block; AID 624504, 2012; in the data active = inhibition above about 22%;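 also: 0% = DMSO vehicle and 100% = positive control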
MPTP swell DR = mitochondrial permeability transition pore inhibitors, dose response, biochemical, absorbance, uHTS hits | shares compounds with MPTP block | isolated mitochondria swelling | IC50, µM | 58% of 780 active; in the data active = IC50 below about 20 µM
MPTP cs DR = fluorescent counter-screen in isolated mitochondria, dose response, counter-screen for MPTP inhibitor project, biochemical, fluorescence, uHTS hits. shares compounds with MPTP block. isolated mitochondria counterscreen, fluorescence read-out. IC50, µM. 49% of 780 active; in the data active = IC50 below about 80 µM
An asterisk follows results filed as active; . = no result given. In the library only some 4.1% were active in any assay of this set; here they are far more common.

SMILES | ATG4B inh | MC4R barr agon | MC4R antag cAMP | MPTP block | SMARCA2 activ | Rh123 counter | others
Cc1ccc2[nH]c3c(N4CCN(Cc5ccccc5)CC4)ncnc3c2c1 | 2 | 0 | 2 | 85* | -1 | 68*
CC1(C)Oc2ccc(C(=O)NC3CCCC3)cc2NC1=O | . | . | . | . | -4 | .
Cc1ccc(S(=O)(=O)Nc2ccc3nc(C)sc3c2)cc1 | -14 | 0 | 1 | 68* | . | 105*
Oc1ccc(-c2nnc(SCC3CCCCC3)o2)cc1 | -8 | 2 | -2 | 55* | 3 | 54*
Oc1ccc(/C=N/N2CCN(C3c4ccccc4-c4ccccc43)CC2)cc1 | -5 | 6 | 13 | 4 | -2 | .
Cc1ccc(C(=O)NCCSCc2ccc(Cl)cc2Cl)cc1[N+](=O)[O-] | 3 | 2 | 1 | 68* | -1 | 78*
COc1ccc(NC(=O)C2=Cc3ccccc3OC2)cc1 | 7 | 1 | 25 | -1 | 1 | .
CC(C)CCN(C)C1CCN(C(=O)Nc2ccc3c(c2)OCO3)CC1 | . | . | . | . | 0 | .
Cn1c(SCc2ccc(C(C)(C)C)cc2)nnc1-c1ccco1 | . | . | . | . | -2 | .
CCCNC(=O)c1cc(S(=O)(=O)N2CCc3ccccc32)cn1C | -6 | 3 | 4 | 71* | -3 | 44*
OCc1cn(-c2ccccc2)nc1-c1ccc(-c2nn(-c3ccccc3)cc2CO)cc1 | -6 | 7 | 2 | 4 | 5 | .
NC1=NC[C@H](Cc2ccccc2)N1CCCCC1CCCCC1 | 9 | 2 | 2 | 82* | -2 | 48*
CCc1ccc2oc(C(=O)NCc3ccncc3)c(C)c2c1 | 0 | -2 | 2 | 69* | 0 | 22*
CCCN1CCCCC(NC(=O)c2ccc(Cl)cc2Cl)C1=O (centres undefined) | . | . | . | . | 0 | .
CCCCOc1ccc(C(C)NC(=O)CCS(=O)(=O)Cc2ccc(Cl)cc2)cc1 (centres undefined) | 12 | 2 | 17 | 2 | 0 | .
COc1ccc(NS(=O)(=O)c2ccc(O)c(NC(=O)c3ccc(S(=O)(=O)N4CCCCCC4)cc3)c2)cc1 | 8 | -2 | 2 | 66* | -5 | 49*
Cc1cc2nc(CCN(C(=S)NCC(C)C)C3CCCC3)[nH]c2cc1C | 8 | 3 | 5 | 85* | -5 | 84*
CC1=CN2C(=N)/C(=C/c3ccc(Sc4ccc(Cl)cc4)o3)C(=O)N=C2S1 | 25 | 6 | -5 | 58* | -3 | 41*
C=CCc1cccc(/C=C/c2cc(=O)c3ccccc3[nH]2)c1O | 4 | 1 | 18 | 60* | 2 | 50*
C[C@H]1COc2cc(Br)ccc2S(=O)(=O)N1Cc1cn(CC2CCCCC2)nn1 | . | . | . | . | -3 | .
O=C(N/N=C/c1cc([N+](=O)[O-])ccc1O)c1cc(-c2ccccc2)nc2ccccc12 | 4 | -3 | 12 | 98* | -1 | 50*
C#CCCCN([C@H](C(=O)OC)C(C)C)S(=O)(=O)c1ccccc1Br | . | . | . | . | 0 | .
CCOC(=O)C1(Cc2cccc(OC)c2)CCN(CCO)CC1 | -8 | -2 | 6 | 0 | -1 | .
O=C(NC(c1ccccc1)c1ccccc1)c1ccccc1 | -2 | 7 | 1 | 0 | -3 | .
CCn1nc(C)cc1C(=O)n1nc(C)c(Sc2ncccn2)c1C | 3 | 0 | 1 | 69* | -1 | 27*
SMILES | ATG4B inh | MC4R barr agon | MC4R antag cAMP | MPTP block | SMARCA2 activ | Rh123 counter | others
CCCCCCn1c(SCCCC)nc2c1c(=O)[nH]c(=O)n2C | -1 | 4 | 10 | 4 | 0 | .
C=CCN(C)CC#Cc1ccc(C)cc1 | . | . | . | . | -1 | .
CN(C)CC/C=C1\c2ccccc2Sc2ccc(Cl)cc21 | 34 | 0 | -5 | 97* | -3 | -6
CC1(C)CCC(=O)N2CC[C@H]3C[C@H](OC(=O)Nc4ccc(Br)cc4)C[C@@H]1[C@H]32 | -11 | -1 | 5 | 69* | 5 | 87*
COc1cccc(-c2cnc3c(NC(C)=O)cc(-c4ccc(OC)c(OC)c4)cn23)c1 | . | 7 | 7 | -1 | 5 | .
O=C(NC(NC(=S)Nc1ccccc1)C(Cl)(Cl)Cl)c1cccc(Cl)c1 (centres undefined) | -7 | -1 | 1 | 96* | -8 | 77*
CCOC(=O)c1ccc(NC(=O)Nc2ccc3c(c2)OCCO3)cc1 | -11 | 2 | 9 | 74* | -4 | 78*
COc1ccccc1N(C)S(=O)(=O)c1ccc(C(=O)OCC(=O)NCc2ccco2)cc1 | 2 | -2 | 6 | 51* | 2 | -1 | MPTP swell DR=>100;MPTP cs DR=>80
CCCCCCCCC(=O)NC(NC(=S)N1CCOCC1)C(Cl)(Cl)Cl (centres undefined) | 1 | 2 | 1 | 88* | -3 | 86*
O=C1c2cccc3cccc(c23)C(=O)N1CCN1CCN(CC(O)COc2ccc3ccccc3c2)CC1 (centres undefined) | 10 | 8 | -1 | 3 | -1 | .
Cc1noc(C)c1CSc1nc2[nH]ncc2c(=O)n1-c1ccccc1 | -6 | -2 | -57 | -2 | -1 | .
Cc1cccc(OCCCCc2c(C)n[nH]c2C)c1C | 8 | 1 | 11 | 54* | -5 | 83*
C[C@H]1COc2cc(N3CCOCC3)ccc2S(=O)(=O)N1 | . | . | . | . | -4 | .
O=C(Nc1ccc(Cl)c([N+](=O)[O-])c1)ONC1=NCCCCC1 | -6 | -3 | 2 | 82* | -1 | 91*
CN1CCN(c2ccccc2NC(=O)c2ccc(N3CCCC3)c([N+](=O)[O-])c2)CC1 | -14 | -2 | -1 | 18 | 4 | .
O=C(CSc1nnc(-c2cccnc2)n1Cc1ccco1)Nc1ccc(Cl)cc1 | . | . | . | . | -3 | .
N#CNC(=Nc1cccc(F)c1)SCc1cccc(F)c1 | 3 | 3 | -4 | 84* | -3 | 74*
